Reference: ChEMBL document CHEMBL2311350, “Discovery of a novel phenylethyl benzamide glucokinase activator for the treatment of type 2 diabetes mellitus” (Bioorg Med Chem Lett, 2013)
One block for each molecule: values may come before it.

Experiments:
[1] = biological target: T1, Hexokinase-4 (Homo sapiens, UniProt P35557); assay: Induction of human pancreatic glucokinase activity at 5 mM glucose concentration
T1 sequence (P35557 whole entry): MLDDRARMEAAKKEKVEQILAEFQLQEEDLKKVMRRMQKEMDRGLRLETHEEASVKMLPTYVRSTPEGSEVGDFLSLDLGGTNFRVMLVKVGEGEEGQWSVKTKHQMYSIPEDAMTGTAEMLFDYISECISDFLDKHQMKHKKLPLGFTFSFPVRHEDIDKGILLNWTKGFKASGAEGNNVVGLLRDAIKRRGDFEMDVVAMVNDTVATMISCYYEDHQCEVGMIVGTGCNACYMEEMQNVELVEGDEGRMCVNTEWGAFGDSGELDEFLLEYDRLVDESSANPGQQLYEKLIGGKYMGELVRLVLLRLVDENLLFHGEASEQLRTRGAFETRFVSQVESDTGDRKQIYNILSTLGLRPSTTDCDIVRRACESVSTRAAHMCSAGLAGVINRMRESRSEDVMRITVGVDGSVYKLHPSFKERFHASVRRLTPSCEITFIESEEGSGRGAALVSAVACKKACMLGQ
In short: (§1)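 Enzymatic assay with purified recombinant human pancreatic or liver glucokinase, read as fold increase in activity at 5.0 mM glucose. EC50 is the mean of at least duplicate runs. For the pancreatic enzyme, glucose S0.5 and Vmax were also determined.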

[2] = tested on: Mus musculus; assay: Increase in oral glucose tolerance in C57BL/J mouse assessed as reduction in glucose area under curve at 300 mg/kg by OGTT; format: functional; design: scale not given: the % may be the effect or the level left
[3] = Bioavailability in dog; format: ADME, organism-based, Canis lupus familiaris; conditions: in vivo
In short: (§2)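 Pharmacokinetics in mice and dogs after a single intravenous dose and a single oral dose. Clearance, volume of distribution, elimination half-life and oral bioavailability (F) were derived.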

[4] = Elimination half life in mouse; format: ADME, organism-based; conditions: in vivo, read-out: beta t1/2 (converted); in short: as §2
[5] = biological target: T1, Hexokinase-4; assay: Induction of human hepatic glucokinase activity at 5 mM glucose concentration; in short: as §1
[6] = Elimination half life in dog; format: ADME, organism-based, Canis lupus familiaris; conditions: in vivo, read-out: beta t1/2 (converted); in short: as §2
[7] = Volume of distribution in dog; format: ADME, organism-based, Canis lupus familiaris; conditions: in vivo; in short: as §2
[8] = biological target: Cytochrome P450 2C9 (Homo sapiens, UniProt P11712); assay: Inhibition of CYP2C9 (unknown origin) at 25 to 50 uM; format: ADME
Chain of Cytochrome P450 2C9 (P11712 whole entry): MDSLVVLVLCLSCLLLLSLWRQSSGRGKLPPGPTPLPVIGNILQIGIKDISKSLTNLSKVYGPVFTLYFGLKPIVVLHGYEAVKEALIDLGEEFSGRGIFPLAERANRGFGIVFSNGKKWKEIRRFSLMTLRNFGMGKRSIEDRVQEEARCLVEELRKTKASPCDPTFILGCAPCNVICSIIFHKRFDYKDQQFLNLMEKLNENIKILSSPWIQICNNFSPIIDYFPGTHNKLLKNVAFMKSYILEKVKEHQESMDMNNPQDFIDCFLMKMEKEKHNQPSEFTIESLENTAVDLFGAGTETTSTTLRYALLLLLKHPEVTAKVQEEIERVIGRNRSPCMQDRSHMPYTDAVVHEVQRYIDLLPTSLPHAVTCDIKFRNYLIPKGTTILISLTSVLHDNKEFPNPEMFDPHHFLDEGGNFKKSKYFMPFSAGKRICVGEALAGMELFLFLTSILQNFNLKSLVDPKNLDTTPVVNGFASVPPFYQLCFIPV

[9] = Metabolic stability in human liver microsomes assessed as compound remaining after 60 mins; format: ADME, Microsome; conditions: read-out: Stability
In short: (§3)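 Compound incubated for 1 h with mouse, dog or human liver microsomes. Percent of parent compound remaining was measured.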

[10] = Clearance in mouse; format: ADME, organism-based; conditions: in vivo; in short: as §2
[11] = organism: Mus musculus; assay: Toxicity in ob/ob mouse assessed as effect on body weight; format: organism-based; conditions: in vivo
In short: (§4)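 ob/ob mice dosed orally and repeatedly in a subchronic study. Blood glucose, serum lipids and body weight were monitored.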

[12] = biological target: Cytochrome P450 2C19 (Homo sapiens, UniProt P33261); assay: Inhibition of CYP2C19 (unknown origin) at 25 to 50 uM; format: ADME
Chain of Cytochrome P450 2C19 (P33261 whole entry): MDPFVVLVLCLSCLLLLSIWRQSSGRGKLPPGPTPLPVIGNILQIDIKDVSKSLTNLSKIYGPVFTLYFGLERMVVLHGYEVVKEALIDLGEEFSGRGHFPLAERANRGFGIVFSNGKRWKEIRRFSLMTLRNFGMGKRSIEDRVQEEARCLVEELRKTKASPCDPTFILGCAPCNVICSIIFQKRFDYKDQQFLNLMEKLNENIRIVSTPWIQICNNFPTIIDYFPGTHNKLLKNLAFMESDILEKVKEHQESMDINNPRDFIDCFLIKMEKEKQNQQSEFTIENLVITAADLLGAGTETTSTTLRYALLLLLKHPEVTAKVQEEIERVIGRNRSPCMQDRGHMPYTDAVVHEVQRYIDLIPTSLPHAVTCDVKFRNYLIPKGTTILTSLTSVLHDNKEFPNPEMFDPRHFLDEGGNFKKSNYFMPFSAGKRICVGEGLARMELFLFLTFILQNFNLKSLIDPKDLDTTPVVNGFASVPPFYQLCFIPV

[13] = Volume of distribution in mouse; format: ADME, organism-based; conditions: in vivo; in short: as §2
[14] = organism: Mus musculus; assay: Toxicity in ob/ob mouse assessed as effect on serum lipid level; format: organism-based; conditions: in vivo; in short: as §4
[15] = Metabolic stability in mouse liver microsomes assessed as compound remaining after 60 mins; format: ADME, Microsome; conditions: read-out: Stability; in short: as §3
[16] = Bioavailability in mouse; format: ADME, organism-based; conditions: in vivo; in short: as §2
[17] = biological target: T2, Cytochrome P450 1A2 (Homo sapiens, UniProt P05177); assay: Inhibition of CYP1A2 (unknown origin) at 25 to 50 uM; format: ADME
T2 sequence (P05177 whole entry): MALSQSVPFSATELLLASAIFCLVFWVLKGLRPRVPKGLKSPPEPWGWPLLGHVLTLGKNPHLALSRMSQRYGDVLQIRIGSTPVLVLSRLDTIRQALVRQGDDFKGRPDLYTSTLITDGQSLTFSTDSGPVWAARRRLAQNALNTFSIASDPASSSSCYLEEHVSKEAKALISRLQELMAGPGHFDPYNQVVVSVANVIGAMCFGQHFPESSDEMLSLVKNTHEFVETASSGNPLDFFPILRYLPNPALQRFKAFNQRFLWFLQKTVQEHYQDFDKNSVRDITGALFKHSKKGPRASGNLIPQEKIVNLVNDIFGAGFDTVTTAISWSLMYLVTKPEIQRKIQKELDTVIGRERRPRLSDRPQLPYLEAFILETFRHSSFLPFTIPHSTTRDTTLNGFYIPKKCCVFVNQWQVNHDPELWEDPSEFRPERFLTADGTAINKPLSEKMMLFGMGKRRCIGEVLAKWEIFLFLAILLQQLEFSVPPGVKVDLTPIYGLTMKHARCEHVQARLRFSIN

[18] = Metabolic stability in dog liver microsomes assessed as compound remaining after 60 mins; format: ADME, Canis lupus familiaris, Microsome; conditions: read-out: Stability; in short: as §3
[19] = Clearance in dog; format: ADME, organism-based, Canis lupus familiaris; conditions: in vivo; in short: as §2
[20] = tested on: Mus musculus; assay: Toxicity in C57BL/J mouse assessed as hypoglycemic risk at 150 mg/kg; format: organism-based; design: dose 150 mg/kg; conditions: in vivo
In short: (§5)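 C57BL/J6 mice given oral dosing followed by an oral glucose tolerance test. Plasma glucose was tracked over time and glucose AUC reduction calculated. Several doses were tested, including 50 and 150 mg/kg. Hypoglycemia risk was judged from the glucose profiles.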

[21] = biological target: Cytochrome P450 2D6 (Homo sapiens, UniProt P10635); assay: Inhibition of CYP2D6 (unknown origin) at 25 to 50 uM; format: ADME
Chain of Cytochrome P450 2D6 (P10635 whole entry): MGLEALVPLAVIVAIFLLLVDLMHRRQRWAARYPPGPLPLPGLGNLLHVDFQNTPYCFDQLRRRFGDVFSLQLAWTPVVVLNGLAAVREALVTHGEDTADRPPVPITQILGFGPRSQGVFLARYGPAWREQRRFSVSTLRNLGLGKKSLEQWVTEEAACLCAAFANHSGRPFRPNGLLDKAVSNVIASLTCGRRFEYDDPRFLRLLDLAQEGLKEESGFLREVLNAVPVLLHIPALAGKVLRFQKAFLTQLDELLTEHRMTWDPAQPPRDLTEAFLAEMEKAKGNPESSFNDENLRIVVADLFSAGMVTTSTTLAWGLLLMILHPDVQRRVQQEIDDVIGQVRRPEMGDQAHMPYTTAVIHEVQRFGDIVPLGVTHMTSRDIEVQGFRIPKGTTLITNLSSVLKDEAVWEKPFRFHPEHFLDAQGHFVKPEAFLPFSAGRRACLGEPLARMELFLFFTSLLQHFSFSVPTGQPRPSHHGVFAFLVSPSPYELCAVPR

[22] = tested on: Mus musculus; assay: Increase in oral glucose tolerance in C57BL/J mouse assessed as reduction in glucose area under curve at 50 mg/kg by OGTT; format: functional; design: scale not given: the % may be the effect or the level left; in short: as §5
[23] = biological target: Cytochrome P450 3A4 (Homo sapiens, UniProt P08684); assay: Inhibition of CYP3A4 (unknown origin) at 25 to 50 uM; format: ADME
Chain of Cytochrome P450 3A4 (P08684 whole entry): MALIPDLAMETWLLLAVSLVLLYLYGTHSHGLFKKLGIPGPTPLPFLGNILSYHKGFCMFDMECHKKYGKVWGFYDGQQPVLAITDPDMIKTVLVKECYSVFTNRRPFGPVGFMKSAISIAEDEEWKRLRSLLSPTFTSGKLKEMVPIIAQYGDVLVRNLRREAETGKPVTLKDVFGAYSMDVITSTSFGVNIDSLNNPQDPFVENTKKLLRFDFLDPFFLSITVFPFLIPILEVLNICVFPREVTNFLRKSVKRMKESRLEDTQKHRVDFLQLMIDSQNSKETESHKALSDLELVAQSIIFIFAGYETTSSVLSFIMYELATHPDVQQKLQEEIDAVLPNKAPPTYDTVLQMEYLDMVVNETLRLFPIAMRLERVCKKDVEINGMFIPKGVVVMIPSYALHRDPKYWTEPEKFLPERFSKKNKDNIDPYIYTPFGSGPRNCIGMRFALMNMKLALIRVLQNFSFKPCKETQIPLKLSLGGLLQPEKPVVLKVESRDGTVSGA

EC50 [1]: 284 nM
SMILES: COC[C@H](C)Oc1cc(/C=C/c2ccc([N+](=O)[O-])cc2)cc(C(=O)Nc2ccc(C(=O)O)cn2)c1

EC50 [1]: 200 nM
SMILES: COC[C@H](C)Oc1cc(/C=C/c2cc(F)ccc2F)cc(C(=O)Nc2ccn(C)n2)c1

EC50 [1]: 848 nM
SMILES: COC[C@H](C)Oc1cc(/C=C/c2cc(F)cc(F)c2F)cc(C(=O)Nc2ccn(C)n2)c1

EC50 [1]: 778 nM
SMILES: COC[C@H](C)Oc1cc(/C=C/c2cc(F)cc(F)c2F)cc(C(=O)Nc2ccc(C(=O)O)cn2)c1

EC50 [1]: 115 nM
SMILES: COC[C@H](C)Oc1cc(/C=C/c2ccccc2OC)cc(C(=O)Nc2ccn(C)n2)c1

EC50 [1]: 184 nM
SMILES: COC[C@H](C)Oc1cc(CCc2ccc(F)cc2F)cc(C(=O)Nc2ccn(C)n2)c1

EC50 [1]: 855 nM
SMILES: COC[C@H](C)Oc1cc(CCc2cc(F)cc(F)c2F)cc(C(=O)Nc2ccn(C)n2)c1

EC50 [1]: 283 nM
SMILES: COC[C@H](C)Oc1cc(/C=C/c2ccccc2[N+](=O)[O-])cc(C(=O)Nc2ccn(C)n2)c1

EC50 [1]: 216 nM
SMILES: COC[C@H](C)Oc1cc(CCc2ccc(F)cc2)cc(C(=O)Nc2ccn(C)n2)c1

EC50 [1]: 119 nM
SMILES: COC[C@H](C)Oc1cc(/C=C/c2ccc(F)cc2)cc(C(=O)Nc2ccn(C)n2)c1

SMILES: CN(C)C(=N)NC(=N)N [METFORMIN]
Activity [2]: 29.9%

EC50 [1]: 131 nM
SMILES: COC[C@H](C)Oc1cc(CCc2c(F)cccc2F)cc(C(=O)Nc2ccn(C)n2)c1

EC50 [1]: 132 nM
SMILES: COC[C@H](C)Oc1cc(/C=C/c2cccc(C)n2)cc(C(=O)Nc2ccn(C)n2)c1

bioavailability [3]: 100%
SMILES: COC[C@H](C)Oc1cc(Oc2cc(F)cc(F)c2)cc(C(=O)Nc2ccc(C(=O)O)cn2)c1

EC50 [1]: 109 nM
SMILES: COC[C@H](C)Oc1cc(/C=C/c2ccc(F)cc2F)cc(C(=O)Nc2ccn(C)n2)c1

EC50 [1]: 161 nM
SMILES: COC[C@H](C)Oc1cc(/C=C/c2c(F)cccc2F)cc(C(=O)Nc2ccn(C)n2)c1

EC50 [1]: 80 nM
SMILES: COC[C@H](C)Oc1cc(/C=C/c2ccccc2F)cc(C(=O)Nc2ccn(C)n2)c1

half-life [4]: 2.6 h
EC50 [5]: 85 nM
half-life [6]: 2.6 h
Vd [7]: 0.49 L/kg
inhibition (INH) [8]: Not Active
remaining at 1 h [9]: > 60%
clearance [10]: 2.5 mL/min/kg
EC50 [1]: 70 nM
inhibition (INH) [12]: Not Active
bioavailability [3]: 85%
Vd [13]: 0.33 L/kg
remaining at 1 h [15]: > 60%
bioavailability [16]: 66%
inhibition (INH) [17]: Not Active
remaining at 1 h [18]: > 60%
clearance [19]: 7.17 mL/min/kg
inhibition (INH) [21]: Not Active
inhibition (INH) [23]: Not Active
SMILES: COC[C@H](C)Oc1cc(CCc2c(F)cccc2F)cc(C(=O)Nc2ccc(C(=O)O)cn2)c1
Activity [11]: Non-toxic
Activity [14]: Non-toxic
Activity [20]: Toxic
Activity [22]: 29.6%

EC50 [1]: 852 nM
SMILES: COC[C@H](C)Oc1cc(/C=C/c2ccc([N+](=O)[O-])cc2)cc(C(=O)Nc2ccn(C)n2)c1
